Converted amounts (≈) assume the structure as drawn. The source made the active and inactive calls. No cut-off for these calls is given here.
Key:
[1] = tested on: Hepatitis C virus; test: Antiviral activity against HCV1a infected in clone A and ET-lunet cells assessed as inhibition of viral replication up to 20 uM after 4 days by RT-PCR analysis; format: functional, organism-based; settings: Hepacivirus hominis, subtype 1a
[2] = tested on: Hepatitis C virus; test: Antiviral activity against HCV1a infected in clone A and ET-lunet cells assessed as inhibition of viral replication after 4 days by RT-PCR analysis; format: functional, organism-based, Hepacivirus hominis; settings: subtype 1a, 96 h
Summary of the method: (§1)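 Run in HCV genotype 1a and 1b replicon cells; each reported value is the mean of n = 2 independent determinations.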

[3] = tested on: Hepatitis C virus; test: Antiviral activity against HCV1b infected in clone A and ET-lunet cells assessed as inhibition of viral replication up to 20 uM after 4 days by RT-PCR analysis; format: functional, organism-based; settings: Hepacivirus hominis, genotype 1b
[4] = tested on: Hepatitis C virus; test: Antiviral activity against HCV1b infected in clone A and ET-lunet cells assessed as inhibition of viral replication after 4 days by RT-PCR analysis; format: functional, organism-based, Hepacivirus hominis; settings: genotype 1b, 96 h; summary of the method: as §1
[5] = Solubility of the compound at pH 4; format: physicochemical; settings: buffer
[6] = molecular target: T1, Cytochrome P450 1A2 (Homo sapiens, UniProt P05177); test: Inhibition of CYP1A2 (unknown origin) up to 10 uM; format: ADME
T1 sequence (P05177 whole entry): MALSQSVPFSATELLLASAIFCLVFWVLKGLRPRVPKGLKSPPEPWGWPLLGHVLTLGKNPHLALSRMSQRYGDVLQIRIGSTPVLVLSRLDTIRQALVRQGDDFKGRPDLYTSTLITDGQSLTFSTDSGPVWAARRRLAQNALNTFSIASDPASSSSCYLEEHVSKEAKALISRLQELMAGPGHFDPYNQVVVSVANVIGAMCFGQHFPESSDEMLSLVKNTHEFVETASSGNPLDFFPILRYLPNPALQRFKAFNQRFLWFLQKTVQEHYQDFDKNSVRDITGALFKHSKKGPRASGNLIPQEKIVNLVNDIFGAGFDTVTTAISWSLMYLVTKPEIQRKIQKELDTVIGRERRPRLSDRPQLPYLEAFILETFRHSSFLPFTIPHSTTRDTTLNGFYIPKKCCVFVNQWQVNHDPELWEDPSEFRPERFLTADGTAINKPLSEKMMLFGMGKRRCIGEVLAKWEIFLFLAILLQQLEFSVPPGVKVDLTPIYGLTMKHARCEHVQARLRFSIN

[7] = Half life in human liver microsomes; format: ADME
[8] = Solubility of the compound at pH 7.4; format: physicochemical; settings: buffer
[9] = molecular target: Cytochrome P450 3A4 (Homo sapiens, UniProt P08684); test: Inhibition of CYP3A4 (unknown origin) up to 10 uM; format: ADME
[10] = molecular target: Cytochrome P450 2C9 (Homo sapiens, UniProt P11712); test: Inhibition of CYP2C9 (unknown origin) up to 10 uM; format: ADME
[11] = tested on: Hepatitis C virus; test: Antiviral activity against HCV2 assessed as inhibition of viral replication; format: functional, organism-based; settings: Hepacivirus hominis; type 2
[12] = molecular target: Cytochrome P450 2D6 (Homo sapiens, UniProt P10635); test: Inhibition of CYP2D6 (unknown origin) up to 10 uM; format: ADME
[13] = Cytotoxicity against human HuH7 cells after 8 days by MTS assay; format: cell-based, Huh-7
[14] = Cytotoxicity against human CEM cells after 8 days by MTS assay; format: cell-based; settings: CEM cells (CCRF-CEM)
[15] = Cytotoxicity against human BxPC3 cells after 8 days by MTS assay; format: cell-based, BXPC-3
[16] = Cytotoxicity against human HepG2 cells after 8 days by MTS assay; format: cell-based

Chain of Cytochrome P450 2C9 (P11712 whole entry): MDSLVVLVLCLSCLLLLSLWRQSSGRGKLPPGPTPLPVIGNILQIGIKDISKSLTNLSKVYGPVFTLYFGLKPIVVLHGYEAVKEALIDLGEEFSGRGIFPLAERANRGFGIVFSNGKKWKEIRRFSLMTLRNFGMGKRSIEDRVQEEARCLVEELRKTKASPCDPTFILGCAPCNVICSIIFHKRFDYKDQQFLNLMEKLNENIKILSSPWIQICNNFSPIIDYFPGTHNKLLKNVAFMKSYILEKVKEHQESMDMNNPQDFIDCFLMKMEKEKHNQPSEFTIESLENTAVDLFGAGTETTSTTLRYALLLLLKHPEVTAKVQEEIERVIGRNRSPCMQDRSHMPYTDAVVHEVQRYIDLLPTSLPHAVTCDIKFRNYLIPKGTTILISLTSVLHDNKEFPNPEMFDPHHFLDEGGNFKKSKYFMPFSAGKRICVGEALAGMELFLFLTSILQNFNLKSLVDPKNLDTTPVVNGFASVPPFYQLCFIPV
Chain of Cytochrome P450 2D6 (P10635 whole entry): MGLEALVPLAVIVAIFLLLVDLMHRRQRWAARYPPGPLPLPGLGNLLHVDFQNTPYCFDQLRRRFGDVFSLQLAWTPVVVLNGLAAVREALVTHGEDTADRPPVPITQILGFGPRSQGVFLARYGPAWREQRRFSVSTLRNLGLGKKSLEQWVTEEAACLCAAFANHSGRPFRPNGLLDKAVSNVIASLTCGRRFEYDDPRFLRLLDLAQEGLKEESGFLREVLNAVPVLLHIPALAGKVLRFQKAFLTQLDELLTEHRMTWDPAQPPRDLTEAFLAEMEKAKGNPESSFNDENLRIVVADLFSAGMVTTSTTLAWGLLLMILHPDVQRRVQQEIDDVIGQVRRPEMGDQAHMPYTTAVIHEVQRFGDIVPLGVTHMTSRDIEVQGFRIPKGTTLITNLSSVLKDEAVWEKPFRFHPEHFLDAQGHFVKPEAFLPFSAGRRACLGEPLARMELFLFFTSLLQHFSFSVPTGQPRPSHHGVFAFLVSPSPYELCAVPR
Chain of Cytochrome P450 3A4 (P08684 whole entry): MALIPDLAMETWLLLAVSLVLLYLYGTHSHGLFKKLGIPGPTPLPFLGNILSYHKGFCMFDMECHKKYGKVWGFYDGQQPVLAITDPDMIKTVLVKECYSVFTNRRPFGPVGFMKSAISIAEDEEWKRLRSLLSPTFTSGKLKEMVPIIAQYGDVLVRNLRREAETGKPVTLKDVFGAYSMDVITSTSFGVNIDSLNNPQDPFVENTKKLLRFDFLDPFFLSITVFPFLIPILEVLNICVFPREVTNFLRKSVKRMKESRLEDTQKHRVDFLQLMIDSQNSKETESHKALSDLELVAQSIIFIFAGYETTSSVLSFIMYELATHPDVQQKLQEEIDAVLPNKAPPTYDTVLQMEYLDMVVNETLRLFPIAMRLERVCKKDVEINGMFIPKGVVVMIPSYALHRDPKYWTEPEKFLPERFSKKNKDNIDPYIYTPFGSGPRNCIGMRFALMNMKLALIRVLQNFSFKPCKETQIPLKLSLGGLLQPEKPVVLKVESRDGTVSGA

| Structure (SMILES) | EC90 [4] | further results |
| --- | --- | --- |
| CC(C)C[C@H]1CN(C(=O)[C@H]2C[C@@H]2c2ccccc2)[C@@H](CC(C)C)C(=O)N1 | > 10000 nM | inhibition [1]: inactive; EC90 [2]: > 10000 nM; inhibition [3]: inactive |
| CC(C)C[C@H]1C(=O)N[C@@H](c2cccs2)CN1C(=O)c1cc(-c2ccc(F)cc2)on1 | 6 nM | solubility [5]: 0.2 µg/mL (≈ 0.468 µM); inhibition (INH) [6]: Not Active; half-life [7]: 120 min; EC90 [2]: 22 nM; solubility [8]: 0.2 µg/mL (≈ 0.468 µM); inhibition (INH) [9]: Not Active; inhibition (INH) [10]: Not Active; inhibition [11]: inactive; inhibition (INH) [12]: Not Active |
| C/C=C/[C@H]1CN(C(=O)c2cc(-c3ccc(F)cc3)on2)[C@@H](CC(C)C)C(=O)N1 | 60 nM | half-life [7]: 17 min |
| CC(C)C[C@H]1C(=O)N[C@@H](c2ccccc2)CN1C(=O)c1cc(-c2ccc(F)cc2)on1 | 60 nM | half-life [7]: 54 min |
| CC(C)C[C@H]1CN(C(=O)[C@@H]2C[C@H]2c2ccccc2)[C@@H](CC(C)C)C(=O)N1 | 800 nM | EC90 [2]: 1000 nM; CC50 at 192 h [13]: 40000 nM; CC50 at 192 h [14]: 40000 nM; CC50 at 192 h [15]: 40000 nM; CC50 at 192 h [16]: 40000 nM |
| CC(C)C[C@H]1C(=O)N[C@@H](c2ncco2)CN1C(=O)c1cc(-c2ccc(F)cc2)on1 | > 10000 nM |  |
| CC[C@H]1C(=O)N[C@@H](CC(C)C)CN1C(=O)[C@@H]1C[C@H]1c1ccccc1 | > 10000 nM |  |
| COC(=O)c1ccc(/C=C/C(=O)N2C[C@H](CC(C)C)NC(=O)[C@@H]2CC(C)C)cc1 | > 10000 nM |  |
| CC(C)C[C@H]1CN(C(=O)/C=C\c2ccccc2)[C@@H](CC(C)C)C(=O)N1 | > 10000 nM |  |
| CC(C)C[C@H]1C(=O)N[C@@H](c2ccc(C(F)(F)F)cc2)CN1C(=O)c1cc(-c2ccc(F)cc2)on1 | 2750 nM |  |
| CC[C@H](C)[C@H]1CN(C(=O)[C@@H]2C[C@H]2c2ccccc2)[C@@H](CC(C)C)C(=O)N1 | > 10000 nM |  |
| CC(C)C[C@H]1C(=O)N[C@@H](CO)CN1C(=O)c1cc(-c2ccc(F)cc2)on1 | > 10000 nM |  |
| CC(C)C[C@H]1CN(C(=O)/C=C/c2ccc(N(C)C)cc2)[C@@H](CC(C)C)C(=O)N1 | > 10000 nM |  |
| O=C(NCc1cccs1)c1cc2nc(-c3ccco3)cc(C(F)(F)Cl)n2n1 [ANGUIZOLE] |  | EC50 [2]: 560 nM; EC50 [4]: 310 nM |
| CC(C)C[C@H]1C(=O)N[C@@H](c2cc[nH]c2)CN1C(=O)c1cc(-c2ccc(F)cc2)on1 | 63 nM |  |
| CC(C)C[C@H]1C(=O)N[C@@H](C(C)C)CN1C(=O)c1cc(-c2ccc(F)cc2)on1 | 170 nM |  |
| CC(C)C[C@H]1C(=O)N[C@@H](CC(C(F)(F)F)C(F)(F)F)CN1C(=O)c1cc(-c2ccc(F)cc2)on1 | 7250 nM |  |
| CC(C)C[C@H]1CN(C(=O)c2cc(-c3ccc([N+](=O)[O-])cc3)on2)[C@@H](CC(C)C)C(=O)N1 | 2600 nM |  |
| CC(C)C[C@H]1CN(C(=O)/C=C/c2ccc(F)c(F)c2)[C@@H](CC(C)C)C(=O)N1 | 1500 nM |  |
| CC(C)C[C@H]1C(=O)N[C@@H](c2cnco2)CN1C(=O)c1cc(-c2ccc(F)cc2)on1 | 70 nM | solubility [5]: 147 µg/mL (≈ 356 µM); inhibition (INH) [6]: Not Active; half-life [7]: 40 min; EC90 [2]: 16 nM; solubility [8]: 151 µg/mL (≈ 366 µM); inhibition (INH) [9]: Not Active; inhibition (INH) [10]: Not Active; inhibition [11]: inactive; inhibition (INH) [12]: Not Active |
| Cc1ccc(/C=C/C(=O)N2C[C@H](CC(C)C)NC(=O)[C@@H]2CC(C)C)cc1 | 5300 nM |  |
| CC(C)C[C@H]1CN(C(=O)/C=C/c2ccc(Br)cc2)[C@@H](CC(C)C)C(=O)N1 | 7800 nM |  |
| CCC[C@H]1CN(C(=O)c2cc(-c3ccc(F)cc3)on2)[C@@H](CC(C)C)C(=O)N1 | 100 nM |  |
| CC(C)C[C@H]1CN(C(=O)c2cc(-c3ccccc3)on2)[C@@H](CC(C)C)C(=O)N1 | 1100 nM |  |

| Structure (SMILES) | EC90 [4] | further results |
| --- | --- | --- |
| CC(C)C[C@H]1CN(C(=O)/C=C/c2ccc([N+](=O)[O-])cc2)[C@@H](CC(C)C)C(=O)N1 | > 10000 nM |  |
| CC(C)C[C@H]1C(=O)N[C@@H](c2ccccc2F)CN1C(=O)c1cc(-c2ccc(F)cc2)on1 | 100 nM |  |
| CC(C)C[C@H]1CN(C(=O)c2cc(-c3ccc(F)cc3F)on2)[C@@H](CC(C)C)C(=O)N1 | 680 nM |  |
| CC(C)C[C@H]1CN(C(=O)/C=C/c2ccc(C(F)(F)F)cc2)[C@@H](CC(C)C)C(=O)N1 | 8100 nM |  |
| CC(C)C[C@H]1CN(C(=O)c2ccc(-c3ccccc3)o2)[C@@H](CC(C)C)C(=O)N1 | > 5800 nM |  |
| CC(C)C[C@H]1C(=O)N[C@@H](CC(C)(C)C)CN1C(=O)c1cc(-c2ccc(F)cc2)on1 | 2000 nM |  |
| CC(C)C[C@H]1CN(C(=O)c2csc(-c3ccccc3)n2)[C@@H](CC(C)C)C(=O)N1 | > 7900 nM |  |
| CC(C)C[C@H]1CN(C/C=C/c2ccccc2)[C@@H](CC(C)C)C(=O)N1 | 3300 nM |  |
| CC(C)C[C@H]1C(=O)N[C@@H](c2ccsc2)CN1C(=O)c1cc(-c2ccc(F)cc2)on1 | 26 nM |  |
| Cc1ccc([C@H]2CN(C(=O)c3cc(-c4ccc(F)cc4)on3)[C@@H](CC(C)C)C(=O)N2)cc1 | 760 nM |  |
| CC(C)C[C@@H]1CN(C(=O)[C@@H]2C[C@H]2c2ccccc2)[C@@H](CC(C)C)C(=O)N1 | > 10000 nM |  |
| CC(C)C[C@H]1CN(C(=O)c2cccc(-c3ccccc3)c2)[C@@H](CC(C)C)C(=O)N1 | > 10000 nM |  |
| CC(C)C[C@H]1C(=O)N[C@@H](C2CC2)CN1C(=O)c1cc(-c2ccc(F)cc2)on1 | 1100 nM |  |
| CC(C)C[C@H]1C(=O)N[C@@H](C2CCCC2)CN1C(=O)c1cc(-c2ccc(F)cc2)on1 | 90 nM | half-life [7]: 29 min |
| CC(C)C[C@H]1C(=O)N[C@@H](C2CCOCC2)CN1C(=O)c1cc(-c2ccc(F)cc2)on1 | 470 nM |  |
| CC(C)C[C@H]1C(=O)N[C@@H](C2CCCCC2)CN1C(=O)c1cc(-c2ccc(F)cc2)on1 | 190 nM |  |
| CC(C)C[C@H]1CN(C(=O)c2c[nH]c(-c3ccccc3)n2)[C@@H](CC(C)C)C(=O)N1 | > 10000 nM |  |
| Cc1ccsc1[C@H]1CN(C(=O)c2cc(-c3ccc(F)cc3)on2)[C@@H](CC(C)C)C(=O)N1 | 680 nM |  |
| CC(C)C[C@H]1CN(C(=O)/C=C/c2ccc(S(C)(=O)=O)cc2)[C@@H](CC(C)C)C(=O)N1 | > 10000 nM |  |
| CC(C)C[C@H]1CN(C(=O)/C=C/c2ccc(F)cc2F)[C@@H](CC(C)C)C(=O)N1 | 1500 nM |  |
| CC(C)C[C@H]1CN(C(=O)c2cc(-c3ccc(F)cc3)on2)[C@@H](CC(C)C)C(=O)N1 | 130 nM |  |
| CC(C)C[C@H]1CN(C(=O)c2cc(-c3ccc(Br)cc3)on2)[C@@H](CC(C)C)C(=O)N1 | 470 nM |  |
| CC[C@H]1CN(C(=O)c2cc(-c3ccc(F)cc3)on2)[C@@H](CC(C)C)C(=O)N1 | 710 nM |  |
